16 molecules from ChEMBL document CHEMBL1125748, “Non-steroidal antiandrogens. Design of novel compounds based on an infrared study of the dominant conformation and hydrogen-bonding properties of a series of anilide antiandrogens” (J Med Chem, 1991) can be followed below.

Data set [1] is described as follows: Partition coefficient (logP). It is filed as physicochemical. To be noted: octanol/water.
The target of data set [2] is T1, Androgen receptor (Rattus norvegicus) (UniProt P15207).
T1 sequence (whole entry): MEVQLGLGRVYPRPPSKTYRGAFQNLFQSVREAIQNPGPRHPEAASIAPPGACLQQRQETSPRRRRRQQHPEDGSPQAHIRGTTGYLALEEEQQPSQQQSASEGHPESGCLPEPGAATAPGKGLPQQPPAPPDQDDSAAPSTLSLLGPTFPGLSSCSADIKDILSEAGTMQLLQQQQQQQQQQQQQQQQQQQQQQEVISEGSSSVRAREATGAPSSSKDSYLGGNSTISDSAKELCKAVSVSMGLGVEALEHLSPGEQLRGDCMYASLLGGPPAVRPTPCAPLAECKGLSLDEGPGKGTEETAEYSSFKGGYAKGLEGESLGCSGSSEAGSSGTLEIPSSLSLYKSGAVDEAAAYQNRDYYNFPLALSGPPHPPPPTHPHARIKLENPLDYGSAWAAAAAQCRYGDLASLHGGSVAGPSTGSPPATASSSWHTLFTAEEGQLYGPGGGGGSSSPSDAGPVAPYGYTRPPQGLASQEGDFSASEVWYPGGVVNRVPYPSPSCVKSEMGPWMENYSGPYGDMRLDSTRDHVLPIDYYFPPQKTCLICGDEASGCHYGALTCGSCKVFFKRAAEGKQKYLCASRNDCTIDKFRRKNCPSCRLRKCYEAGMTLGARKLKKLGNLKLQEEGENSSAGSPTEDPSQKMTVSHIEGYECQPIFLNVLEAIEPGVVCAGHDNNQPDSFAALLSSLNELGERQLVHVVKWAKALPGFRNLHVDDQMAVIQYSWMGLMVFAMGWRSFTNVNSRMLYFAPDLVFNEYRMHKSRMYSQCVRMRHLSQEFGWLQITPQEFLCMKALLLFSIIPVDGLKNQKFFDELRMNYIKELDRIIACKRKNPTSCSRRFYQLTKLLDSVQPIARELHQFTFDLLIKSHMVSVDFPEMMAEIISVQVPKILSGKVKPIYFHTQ
Kind of data set: In vitro relative binding affinity for rat Androgen receptor.

The target in data set [3] is T1, Androgen receptor (Rattus norvegicus). Kind of data set: Inhibition of anti-androgenic activity in vivo on groups of five rats treated with seven daily subcutaneous doses of testosterone propionate at 200 ug/kg.
Data set [4] shares this target. Kind of data set: In vitro relative binding affinity for rat androgen receptor.
Data set [5] has the same target. Kind of data set: Anti-androgenic activity in vivo on groups of five rats treated with seven daily oral doses of testosterone propionate at 200 ug/kg. It is filed as functional, organism-based. To be noted: in the assay text read “seven daily subcutaneous doses” for “seven daily oral doses”. The essentials:
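Male rats, five per group, castrated at 24 days of age, then given testosterone propionate 200 µg/kg subcutaneously daily for seven days. Antiandrogen was given orally, daily, over the same seven days. Rats were killed 24 h after the last dose and seminal vesicles weighed. Percent inhibition of testosterone-stimulated weight was taken against a running castrate control, and ED50 was read from the dose-response curve.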

Each structure is given as a SMILES string.

In general, logP refers to a log measure of how a compound divides between an organic and an aqueous phase. A low value points to lower lipophilicity. In data set [1], `CC(C(=O)Nc1ccc([N+](=O)[O-])c(C(F)(F)F)c1)C(F)(F)F` (configuration not stated) came in with a logP of 3.71.
As to `CC(O)(CF)C(=O)Nc1ccc([N+](=O)[O-])c(C(F)(F)F)c1` (configuration not stated), in data set [1], the logP is 3.5. This molecule also had a relative binding affinity (RBA) in data set [2] of 5.9.
A word on the inhibition: it is the share of the control response that was lost under treatment. High values mean a strong effect, low ones a weak effect. In turn, `Cc1c(C(C)(O)C(F)(F)F)[nH]c2ccccc12` (configuration not stated) returned an inhibition in data set [3] of 33%. For the same molecule, the relative binding affinity (RBA) in data set [4] amounted to 6.7.
As to `CC(C)(O)C(=O)Nc1ccc(Cl)cc1`, the logP in data set [1] is 2.
Molecule `CC(C)(O)C(=O)Nc1ccc([N+](=O)[O-])c(C(F)(F)F)c1` [HYDROXYFLUTAMIDE] registered a logP in data set [1] of 2.7. This molecule returned a relative binding affinity (RBA) in data set [4] of 2.1.
For orientation: ED50 means the dose at which the effect has come halfway, by size or by number of responders. A lower ED50 goes with an effect at a small dose. `N#CCC(O)(/C=C/c1ccc(Cl)c(Cl)c1)C(F)(F)F` (configuration not stated): it took a dose of 2.5 mg/kg to reach the 50% effect level in data set [5] (ED50). The same molecule displayed a relative binding affinity (RBA) in data set [4] of 3.6.
`OC(/C=C/c1ccc(Cl)c(Cl)c1)(CCl)C(F)(F)F` (configuration not stated) returned an ED50 in data set [5] of 2 mg/kg. The same molecule had a relative binding affinity (RBA) in data set [4] of 1.8.
`CC(=O)C(O)(/C=C/c1ccc(Cl)c(Cl)c1)C(F)(F)F` (configuration not stated) had a relative binding affinity (RBA) in data set [4] of 0.4.
Molecule `CC(O)(C(=O)Nc1ccc([N+](=O)[O-])c(C(F)(F)F)c1)C(F)F` (configuration not stated) displayed a logP in data set [1] of 3.76.
With `OC(/C=C/c1ccc(Cl)c(Cl)c1)(C(F)(F)F)C(F)(F)F`, in data set [4], the relative binding affinity (RBA) was less than 0.2.
In data set [1], `CC(C)(O)C(=O)Nc1ccc([N+](=O)[O-])cc1` displayed a logP of 1.61.
Take `CN(C(=O)C(C)(C)O)c1ccc([N+](=O)[O-])c(C(F)(F)F)c1`: the logP in data set [1] was 3.06.
Molecule `NC(=O)CC(O)(/C=C/c1ccc(Cl)c(Cl)c1)C(F)(F)F` (configuration not stated) yielded an ED50 in data set [5] of 2.5 mg/kg. In data set [4], this molecule yielded a relative binding affinity (RBA) of 0.5.
For the molecule `CC(O)(C(=O)Nc1ccc([N+](=O)[O-])c(C(F)(F)F)c1)C(F)(F)F` (configuration not stated), the logP in data set [1] was 3.21.
As for `CC(O)(/C=C/c1ccc(Cl)c(Cl)c1)C(F)(F)F` (configuration not stated), the relative binding affinity (RBA) in data set [2] is less than 0.2.
The molecule `CC(C)C(=O)Nc1ccc([N+](=O)[O-])c(C(F)(F)F)c1` [FLUTAMIDE] registered a logP in data set [1] of 3.35.
